Measurements from different studies.
Protocols differ between the studies behind these lines.
Target: NUAK family SNF1-like kinase 2 (NUAK2, Homo sapiens, UniProt Q9H093)
One construct used (Q9H093 1-628): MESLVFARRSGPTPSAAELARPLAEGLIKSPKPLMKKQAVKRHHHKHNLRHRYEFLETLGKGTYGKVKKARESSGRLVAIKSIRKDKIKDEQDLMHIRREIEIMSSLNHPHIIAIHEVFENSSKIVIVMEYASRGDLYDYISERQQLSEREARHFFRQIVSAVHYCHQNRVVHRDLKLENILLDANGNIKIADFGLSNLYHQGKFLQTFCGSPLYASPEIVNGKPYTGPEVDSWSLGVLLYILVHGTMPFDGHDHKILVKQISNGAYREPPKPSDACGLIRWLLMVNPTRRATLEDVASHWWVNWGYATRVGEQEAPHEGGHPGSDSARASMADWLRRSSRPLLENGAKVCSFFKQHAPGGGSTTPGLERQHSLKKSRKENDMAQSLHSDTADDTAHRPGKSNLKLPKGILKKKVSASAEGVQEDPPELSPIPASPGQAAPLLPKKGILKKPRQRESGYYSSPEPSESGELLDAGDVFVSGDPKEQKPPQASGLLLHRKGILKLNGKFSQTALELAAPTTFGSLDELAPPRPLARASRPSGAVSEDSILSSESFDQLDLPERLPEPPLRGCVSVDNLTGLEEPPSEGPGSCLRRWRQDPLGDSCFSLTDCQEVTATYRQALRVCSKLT

SMILES	effect on	method	concentration	remaining binding [%]
FC(F)(F)Oc1cccc(-c2cnc3ccc(-c4ccncc4)nn23)c1	binding	competition with immobilised ligand	5 µM	37
O=C(O)[C@H]1[C@H](Cn2nnc3ccccc3c2=O)CC[C@@H]1C(=O)c1ccc(OCCC2CCOCC2)cc1	cell-free assay	competition with immobilised ligand	1 µM	100
O=C(NCCCN1CCOCC1)c1ccc(Nc2nccc(-c3cc4ccccc4s3)n2)cc1	binding	competition with immobilised ligand	1 µM	26
N[C@@H]1CCN(c2nccc(-c3cnn4ncccc34)n2)C1	binding	–	1 µM	100
C[C@@H]1CN(c2ccc3ncc(-c4ccc5[nH]nc(C6CC6)c5c4)n3n2)C[C@H](C)O1	binding	competition with immobilised ligand	0.5 µM	58
CC1CCCN1c1nccc(-c2cnn3ncccc23)n1 (stereo not shown)	binding	–	1 µM	85
Nc1ncc2c(n1)-c1c([nH]c3ccc(C#CC4CC4)cc13)CCCC2	binding	competition with immobilised ligand	1 µM	92
CN(C)c1ncc(F)c(-c2cnn3ncccc23)n1	binding	–	1 µM	80
O=C(c1ccc(Nc2nccc(-c3cc4ccccc4s3)n2)cc1)N1CCC(N2CCCC2)CC1	binding	competition with immobilised ligand	1 µM	7.6
Cn1cc(Cl)c2c(Oc3c(F)cc(Nc4cc(Cl)nc(N)n4)cc3F)ccnc21	cell-free assay	competition with immobilised ligand	0.1 µM	85
CNC(=O)[C@@H]1CC[C@@H](n2c(-c3ccc4cnccc4c3)nc3ccc(C(=O)NCc4cccc(C(N)=O)c4)cc32)C1	binding	competition with immobilised ligand	1 µM	100
COc1cc(-c2cn(C3CCc4ccccc4N(CC(F)(F)F)C3=O)nn2)ccc1-n1ccc(C)n1 (stereo not shown)	cell-free assay	competition with immobilised ligand	1 µM	88
N#Cc1ccccc1CSc1nnc2c(n1)[nH]c1ccccc12	binding	competition with immobilised ligand	10 µM	93
O=C(Nc1c[nH]nc1C(=O)NC1CCNCC1)c1cc(F)cc(F)c1	binding	competition with immobilised ligand	1 µM	100
CNCc1ccccc1-c1csc([C@H](C)Nc2nc(C)nc3cc(OC)c(OC)cc23)c1	cell-free assay	competition with immobilised ligand	1 µM	100
CCN1CCN(Cc2ccc(C(=O)Nc3ccc(C)c(Oc4ccc5c(c4)CC(=O)N5)c3)cc2C(F)(F)F)CC1	binding	competition with immobilised ligand	1 µM	100
CNC(=O)Nc1ccc2c(c1)CC[C@@]21OC(=O)N(CC(=O)N(Cc2ccc(F)cc2)[C@@H](C)C(F)(F)F)C1=O	cell-free assay	competition with immobilised ligand	1 µM	74
c1cnn2ncc(-c3ccnc(N4CCC45COC5)n3)c2c1	binding	–	1 µM	64
Nc1c(C(=O)NCc2ccc(C(=O)NCCCC3CCCCC3)cc2)cnn1-c1ccccc1	cell-free assay	competition with immobilised ligand	0.1 µM	100
C[C@@H]1CCN(c2nccc(-c3cnn4ncccc34)n2)C1	binding	–	1 µM	74
Cc1c(NC(=O)c2cc(C(N)=O)nc3cc(F)ccc23)c(C(F)(F)F)nn1Cc1ccc(C#N)cc1	cell-free assay	competition with immobilised ligand	1 µM	83
O=C(c1ccc(Nc2ncc(Cl)c(-c3cc4ccccc4s3)n2)cc1)N1CCC(N2CCCC2)CC1	binding	competition with immobilised ligand	1 µM	0.8
